Experimental data reported in paper PMC7498158 (Journal of Medicinal Chemistry, 2020).

Tests used:
Format in all cases: biochemical
PLAAT5 = molecular target: T1, PLAAT5 (Homo sapiens, UniProt Q96KN8)
T1 sequence (Q96KN8 1-279): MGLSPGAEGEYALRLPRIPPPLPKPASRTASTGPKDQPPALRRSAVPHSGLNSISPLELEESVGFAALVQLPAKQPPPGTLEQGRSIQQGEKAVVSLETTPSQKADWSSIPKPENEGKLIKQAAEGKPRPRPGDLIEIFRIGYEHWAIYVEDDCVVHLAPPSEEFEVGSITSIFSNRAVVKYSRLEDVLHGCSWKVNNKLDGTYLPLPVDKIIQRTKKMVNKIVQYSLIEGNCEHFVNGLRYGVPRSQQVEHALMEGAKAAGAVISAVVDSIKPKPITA
Procedure, shortened: (§1)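 Human PLAAT cDNA (C-terminal FLAG, pcDNA3.1) was PEI-transfected into HEK293T; cytosol came from a 100,000g spin. Cytosol was preincubated with test compound (30 min, rt), then MB064 (20 min, rt). Conditions: PLAAT2 0.25 μg/μL, 250 nM; PLAAT3 0.5 μg/μL, 250 nM; PLAAT4/5 1 μg/μL, 500 nM. In-gel fluorescence was normalized to Coomassie, in triplicate. Single-concentration screen or IC50 from dose–response curves.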

hNAPE-PLD = hNAPE-PLD (Homo sapiens, UniProt Q6IQ20); assay: NAPE-PLD surrogate substrate; conditions: 10 μM
mDAGLβ = molecular target: T2, mDAGLβ (Mus musculus, UniProt Q91WC9); assay: gel-based ABPP, mouse brain membrane proteome; conditions: 10 μM
T2 sequence (Q91WC9 1-669): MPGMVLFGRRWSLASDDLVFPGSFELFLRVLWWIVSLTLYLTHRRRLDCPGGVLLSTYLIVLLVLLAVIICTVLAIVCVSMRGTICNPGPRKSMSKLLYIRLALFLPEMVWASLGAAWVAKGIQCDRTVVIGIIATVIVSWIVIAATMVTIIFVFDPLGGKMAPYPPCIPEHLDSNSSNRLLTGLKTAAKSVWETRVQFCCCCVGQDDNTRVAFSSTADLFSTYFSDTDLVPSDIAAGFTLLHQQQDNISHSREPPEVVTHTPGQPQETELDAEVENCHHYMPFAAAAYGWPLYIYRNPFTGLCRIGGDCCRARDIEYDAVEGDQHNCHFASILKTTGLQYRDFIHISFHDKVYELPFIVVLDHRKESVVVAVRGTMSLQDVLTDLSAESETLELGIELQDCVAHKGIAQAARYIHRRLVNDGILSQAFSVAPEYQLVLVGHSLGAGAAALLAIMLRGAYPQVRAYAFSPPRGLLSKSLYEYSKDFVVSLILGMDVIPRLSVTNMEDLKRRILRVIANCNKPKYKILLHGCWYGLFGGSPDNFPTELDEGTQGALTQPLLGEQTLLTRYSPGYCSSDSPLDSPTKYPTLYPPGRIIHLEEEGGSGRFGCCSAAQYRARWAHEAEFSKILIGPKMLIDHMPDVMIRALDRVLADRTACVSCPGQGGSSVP
Procedure, shortened: (§2)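 Mouse brain was dounce-homogenized in 20 mM HEPES pH 7.2 with DTT, MgCl2 and benzonase. The membrane pellet from ultracentrifugation (100,000g, 45 min, 4 °C) was used at 2 μg/μL. It was preincubated with test compound in DMSO (30 min, rt), then labeled with MB064 (250 nM) or FP-TAMRA (500 nM) for 15 min at rt. Samples ran on 10% SDS-PAGE; fluorescence was normalized to Coomassie staining.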

mFAAH = molecular target: T3, mFAAH (Mus musculus, UniProt O08914); assay: gel-based ABPP, mouse brain membrane proteome; conditions: 10 μM
T3 sequence (O08914 1-579): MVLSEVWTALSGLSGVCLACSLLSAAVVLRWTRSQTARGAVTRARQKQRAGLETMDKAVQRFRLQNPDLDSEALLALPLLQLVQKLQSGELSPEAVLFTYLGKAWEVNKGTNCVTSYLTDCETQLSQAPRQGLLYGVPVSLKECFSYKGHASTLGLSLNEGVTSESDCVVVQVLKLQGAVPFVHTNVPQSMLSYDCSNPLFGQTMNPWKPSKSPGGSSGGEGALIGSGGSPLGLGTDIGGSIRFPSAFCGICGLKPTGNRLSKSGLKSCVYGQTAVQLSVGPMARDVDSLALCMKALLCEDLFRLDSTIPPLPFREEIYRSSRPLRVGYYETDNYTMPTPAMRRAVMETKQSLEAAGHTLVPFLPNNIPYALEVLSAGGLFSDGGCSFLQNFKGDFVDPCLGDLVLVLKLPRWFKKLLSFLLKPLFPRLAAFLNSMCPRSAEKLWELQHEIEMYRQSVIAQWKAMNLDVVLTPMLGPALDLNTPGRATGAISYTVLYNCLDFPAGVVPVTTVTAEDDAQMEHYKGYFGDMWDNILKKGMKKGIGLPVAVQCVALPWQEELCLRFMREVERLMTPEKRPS
Procedure, shortened: as §2

PLAAT4 = molecular target: T4, PLAAT4 (Homo sapiens, UniProt Q9UL19)
T4 sequence (Q9UL19 1-164): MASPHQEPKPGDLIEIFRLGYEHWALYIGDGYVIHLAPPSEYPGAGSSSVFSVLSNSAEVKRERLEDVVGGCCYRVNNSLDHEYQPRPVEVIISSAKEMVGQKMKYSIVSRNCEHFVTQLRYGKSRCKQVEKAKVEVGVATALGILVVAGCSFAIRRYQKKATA
Procedure, shortened: as §1

hMAGL = molecular target: T5, hMAGL (Homo sapiens, UniProt Q99685); assay: natural substrate-based fluorescence assay MAGL; conditions: 10 μM
T5 sequence (Q99685 1-303): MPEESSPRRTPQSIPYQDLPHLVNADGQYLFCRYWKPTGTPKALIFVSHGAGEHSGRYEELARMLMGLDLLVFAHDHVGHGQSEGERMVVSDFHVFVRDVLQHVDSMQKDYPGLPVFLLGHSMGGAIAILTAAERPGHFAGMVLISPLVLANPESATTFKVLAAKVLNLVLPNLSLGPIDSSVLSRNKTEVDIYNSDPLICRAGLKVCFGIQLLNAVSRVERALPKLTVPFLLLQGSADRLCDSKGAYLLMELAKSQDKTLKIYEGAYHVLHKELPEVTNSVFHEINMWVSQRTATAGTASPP

PLAAT2 = molecular target: T6, PLAAT2 (Homo sapiens, UniProt Q9NWW9)
T6 sequence (Q9NWW9 1-162): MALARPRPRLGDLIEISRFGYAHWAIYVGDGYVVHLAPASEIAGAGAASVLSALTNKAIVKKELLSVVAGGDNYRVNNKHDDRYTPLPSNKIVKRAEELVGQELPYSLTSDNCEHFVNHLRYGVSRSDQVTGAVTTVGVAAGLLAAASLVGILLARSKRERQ
Procedure, shortened: as §1

hNAPE-PLD, sequence (Q6IQ20 whole entry): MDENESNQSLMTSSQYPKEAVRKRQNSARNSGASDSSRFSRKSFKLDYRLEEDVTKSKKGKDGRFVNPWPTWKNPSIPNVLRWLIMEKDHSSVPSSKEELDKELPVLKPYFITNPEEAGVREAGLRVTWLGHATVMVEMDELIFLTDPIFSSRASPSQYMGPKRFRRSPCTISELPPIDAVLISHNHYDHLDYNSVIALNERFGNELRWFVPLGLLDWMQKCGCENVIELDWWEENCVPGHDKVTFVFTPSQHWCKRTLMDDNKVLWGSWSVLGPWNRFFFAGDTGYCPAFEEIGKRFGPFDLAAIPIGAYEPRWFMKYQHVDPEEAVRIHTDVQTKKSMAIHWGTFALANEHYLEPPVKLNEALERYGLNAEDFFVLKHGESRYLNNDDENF

higher potency for PLAAT5 than initial hit (PLAAT5): 10 fold | inhibition of NAPE-PLD (in words) (hNAPE-PLD): not inhibited | inhibition of DAGLβ (in words) (mDAGLβ): not inhibited | inhibition of FAAH (in words) (mFAAH): not inhibited | increase in activity/potency for PLAAT4 compared to 25 (PLAAT4): 10 fold | inhibition of MAGL (in words) (hMAGL): not inhibited | higher potency for PLAAT2 than initial hit (PLAAT2): 10 fold | increase in activity/potency for PLAAT2 compared to 25 (PLAAT2): 10 fold
Compound: O=C(CCCc1ccccc1)C(=O)NCCc1ccc(Oc2ccccc2)cc1 [Compound 51, 2-Oxo-N-(4-phenoxyphenethyl)-5-phenylpentanamide]
